PubChem BioAssay AID624268 (The Scripps Research Institute Molecular Screening Center, 2012)
Hit rate of the full screen: of about 360,000 compounds, about 1,500 (0.42%) were called active. Only a selection was taken, and actives are over-represented in it overall. A number with no mark means an inactive call.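 Rule for the calls: active = inhibition above a per-plate cutoff of the control wells' mean inhibition plus 3 SD (cut at about 5.5% in these data); inactive = the rest.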

Test system: methionyl-tRNA synthetase (Trypanosoma brucei brucei)
Assay: inhibition of trypanosome methionyl-tRNA synthetase – biochemical, luminescence, primary screen (AID 624268);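 note: 0% = DMSO wells median and 100% = median of wells with control inhibitor compound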
Conditions: purified T. brucei MetRS, ATP depletion, Kinase-Glo luminescence; at 11.9 µM; active compounds read high
Method in brief: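 System: purified T. brucei MetRS enzyme / Detection: Kinase-Glo luciferase luminescence reporting remaining unconsumed ATP / Medium: HEPES buffer with MgCl2, KCl, DTT, spermine, BSA, pyrophosphatase / Replication: singlicate, one well per compound / Evaluation: percent inhibition relative to median high and low control wells / Schedule: 2 h aminoacylation at 25 °C after 15 min preincubation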

Compound	inhibition
O=C1COc2ccc(NC(=O)N3CCN(c4ccc(F)cc4)CC3)cc2N1	-0.82%
C/C(=N/NC(=O)c1cc(Cl)ccc1O)C12CC3CC(CC(C3)C1)C2	-0.58%
Nc1cc(N)nc(SCc2cccc(F)c2)n1	-0.35%
CSCC[C@H](NC(=O)NCc1cccs1)C(=O)O	2.05%
CCOc1ccc(NC(=O)CC2C(=O)N(c3ccccc3)C(=O)N2CCOC)cc1 (stereo not given)	0.31%
CCOc1ccc(C(=O)Nc2cc(Cl)ccc2-n2cncn2)cc1OC	-0.61%
O=C(NCc1cc(C(F)(F)F)cc(C(F)(F)F)c1)C1CC(c2cccc(F)c2)=NO1 (stereo not given)	-0.13%
CCOC(=O)C1CCN(S(=O)(=O)c2c(C)noc2C)CC1	-0.02%
CN1CCN(S(=O)(=O)c2ccc3[nH]cc(C(=O)O)c(=O)c3c2)CC1	1.71%
CCCCN1C[C@H](c2ccc(Br)cc2)[C@@H](CC(=O)Nc2ccc(Br)cc2)C1=O	38.6% (active)
C=CCSc1nsc(NC(=O)Nc2cccc(C(C)=O)c2)n1	-1.33%
CCc1cccc(CC)c1NC(=O)COc1ccccc1C(=O)c1cc(C#N)c(=O)n(C2CCCCC2)c1	0.13%
CCN1CCCC1Cn1cnc2c([nH]c3cc(OC)ccc32)c1=O (stereo not given)	0.01%
O=C(NCC(O)c1nc2ccccc2[nH]1)c1ccc(Br)cc1 (stereo not given)	21% (active)
CCn1c(SCC(=O)N(C)C2CCS(=O)(=O)C2)nnc1-c1cccs1 (stereo not given)	-0.25%
O=C(CSc1nc2ccccc2[nH]1)N/N=C/C=C\c1ccccc1[N+](=O)[O-]	9.68% (active)
Cc1cccc(C)c1N1C(=O)CN(Cc2ccccc2)C1=S	-1%
COc1ccc(CCNC(=O)CCc2ccccc2O)cc1OC	-0.3%

Compound	inhibition
Cc1ccc(CCCOC(=O)C[N+]2(C)CCCC2)cc1	-0.15%
COc1ccccc1C(=O)N(Cc1ccc(C)o1)C1CCS(=O)(=O)C1 (stereo not given)	-0.11%
O=C(CN1CCC(NC(=O)Nc2ccccc2)CC1)Nc1cccc([N+](=O)[O-])c1	0.83%
OCC1(CCc2ccccc2)CCN(Cc2ccc3nsnc3c2)CC1	0.28%
CCCCc1nnc(NC(=O)CS(=O)(=O)Cc2ccccc2)s1	-0.35%
O=C(Nc1nsc(-c2ccccc2)n1)c1ccncc1	-1.68%
COc1ccc(NC(=O)N2CCCC2C(=O)NCc2ccccc2Cl)cc1 (stereo not given)	-0.13%
CC(=O)Nc1ccc(NC(=O)[C@@H](NC(=O)c2cccc(C)c2)C(C)C)cc1	-0.8%
O=C(Nc1cccc([N+](=O)[O-])c1)N1CCc2ccccc2C1	7.11% (active)
Cc1cccc(C)c1-n1nnnc1C(CCc1ccccc1)N1CCN(C/C=C/c2ccccc2)CC1 (stereo not given)	-1%
Cc1ccc(-c2cnc(C(O)c3cc(Cl)cc(Cl)c3)[nH]2)cc1 (stereo not given)	40.4% (active)
COC(=O)[C@@]12C[C@@H](CC(=O)N3CCC(c4ccccc4)CC3)C(=O)N(Cc3ccccc3)C1=CCC(C)(C)C2	-0.7%
O=C(Nc1ccccc1Cl)/C(Cl)=C(\Cl)S(=O)c1ccccc1 (stereo not given)	-0.49%
O=C(NNc1cc(Cl)cc(Cl)c1)c1c(F)cccc1Cl	45.1% (active)
CCCCN1CC(C)(C)[C@H](CC(=O)Nc2ccc(Br)cc2)C1=O	0.54%
CN(CC(=O)NCc1ccc2c(c1)OCO2)CC(=O)Nc1ccc(F)c(F)c1F	-0.42%
O=C1c2ccccc2[C@@H]2C[C@@H](O)[C@H](Nc3ccccc3Cl)CCN12	-0.62%
